Common to all, as to type: cell-based
The target of data set [1] is T1, Estrogen receptor (Homo sapiens) (UniProt P03372).
T1 sequence (whole entry): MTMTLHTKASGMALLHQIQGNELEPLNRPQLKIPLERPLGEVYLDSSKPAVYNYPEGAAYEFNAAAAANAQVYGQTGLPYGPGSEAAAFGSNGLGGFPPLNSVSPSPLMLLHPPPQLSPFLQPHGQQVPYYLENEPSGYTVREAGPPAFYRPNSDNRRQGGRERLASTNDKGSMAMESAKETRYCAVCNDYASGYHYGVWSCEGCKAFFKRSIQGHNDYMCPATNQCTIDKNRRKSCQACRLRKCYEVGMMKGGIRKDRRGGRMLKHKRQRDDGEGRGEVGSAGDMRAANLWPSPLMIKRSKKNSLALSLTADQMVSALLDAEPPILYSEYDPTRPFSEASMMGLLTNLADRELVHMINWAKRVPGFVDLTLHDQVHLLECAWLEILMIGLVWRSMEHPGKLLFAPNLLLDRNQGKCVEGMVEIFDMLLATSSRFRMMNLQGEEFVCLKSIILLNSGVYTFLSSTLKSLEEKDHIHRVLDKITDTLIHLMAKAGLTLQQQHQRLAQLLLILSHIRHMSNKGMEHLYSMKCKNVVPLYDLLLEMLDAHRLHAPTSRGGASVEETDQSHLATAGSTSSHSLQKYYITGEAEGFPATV
Put plainly: Downregulation of ERalpha expression in human MCF7 cells after 6 hrs by Western blot method. The method in brief: (§1)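 MCF-7 cells kept in DMEM with 10% FBS, kanamycin and 10 μg/mL insulin, then exposed to compounds for 6 h. Lysates made in SDS buffer (0.1 M Tris-HCl pH 8.0, 10% glycerol, 1% SDS), boiled, BCA-normalized and run on SDS-PAGE. Blots probed with anti-ERα, AR, AhR or VDR and β-actin or lamin B. Chemiluminescence quantified as target/loading-protein ratio; means ± S.E., n=3.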
In general terms: In western blotting, separated proteins are transferred to a membrane and probed.

The target of data set [2] is T1, Estrogen receptor (Homo sapiens). Put plainly: Downregulation of ERalpha expression in human MCF7 cells at 3 uM after 6 hrs by Western blot method relative to beta-actin. The method in brief: as §1
Data set [3] shares this target. As to the kind of experiment: Downregulation of ERalpha expression in human MCF7 cells at 10 uM after 6 hrs by Western blot method relative to lamin B. Summed up:
as §1

The target of data set [4] is T2, Androgen receptor (Homo sapiens) (UniProt P10275).
T2 sequence (whole entry): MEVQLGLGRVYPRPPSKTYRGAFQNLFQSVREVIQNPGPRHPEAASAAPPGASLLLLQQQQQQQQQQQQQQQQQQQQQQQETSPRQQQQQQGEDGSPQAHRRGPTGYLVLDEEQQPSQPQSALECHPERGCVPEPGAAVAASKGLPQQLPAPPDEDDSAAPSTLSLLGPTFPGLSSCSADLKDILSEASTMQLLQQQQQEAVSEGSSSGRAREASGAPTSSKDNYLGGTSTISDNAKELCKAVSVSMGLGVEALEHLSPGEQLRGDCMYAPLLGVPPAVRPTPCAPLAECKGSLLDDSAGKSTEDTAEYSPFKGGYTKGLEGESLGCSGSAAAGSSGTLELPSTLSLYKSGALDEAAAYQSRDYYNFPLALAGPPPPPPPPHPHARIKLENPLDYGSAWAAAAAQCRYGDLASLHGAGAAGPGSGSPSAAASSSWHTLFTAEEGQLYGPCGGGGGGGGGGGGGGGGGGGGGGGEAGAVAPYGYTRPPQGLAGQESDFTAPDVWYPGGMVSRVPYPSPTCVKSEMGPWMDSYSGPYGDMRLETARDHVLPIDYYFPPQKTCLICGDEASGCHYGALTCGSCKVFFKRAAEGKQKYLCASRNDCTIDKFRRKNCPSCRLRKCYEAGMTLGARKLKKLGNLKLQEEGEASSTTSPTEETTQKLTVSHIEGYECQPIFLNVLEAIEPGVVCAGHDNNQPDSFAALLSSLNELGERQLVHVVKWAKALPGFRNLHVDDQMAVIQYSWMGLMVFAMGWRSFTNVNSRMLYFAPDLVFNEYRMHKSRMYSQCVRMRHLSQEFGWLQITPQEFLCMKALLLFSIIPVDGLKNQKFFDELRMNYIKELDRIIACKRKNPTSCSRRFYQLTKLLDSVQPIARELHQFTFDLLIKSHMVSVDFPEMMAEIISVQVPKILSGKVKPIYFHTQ
Put plainly: Downregulation of androgen receptor expression in human MCF7 cells at 10 uM after 6 hrs by Western blot method relative to lamin B. Summed up:
as §1

For data set [5], the target named is T3, Aryl hydrocarbon receptor (Homo sapiens, UniProt P35869).
T3 sequence (P35869 whole entry): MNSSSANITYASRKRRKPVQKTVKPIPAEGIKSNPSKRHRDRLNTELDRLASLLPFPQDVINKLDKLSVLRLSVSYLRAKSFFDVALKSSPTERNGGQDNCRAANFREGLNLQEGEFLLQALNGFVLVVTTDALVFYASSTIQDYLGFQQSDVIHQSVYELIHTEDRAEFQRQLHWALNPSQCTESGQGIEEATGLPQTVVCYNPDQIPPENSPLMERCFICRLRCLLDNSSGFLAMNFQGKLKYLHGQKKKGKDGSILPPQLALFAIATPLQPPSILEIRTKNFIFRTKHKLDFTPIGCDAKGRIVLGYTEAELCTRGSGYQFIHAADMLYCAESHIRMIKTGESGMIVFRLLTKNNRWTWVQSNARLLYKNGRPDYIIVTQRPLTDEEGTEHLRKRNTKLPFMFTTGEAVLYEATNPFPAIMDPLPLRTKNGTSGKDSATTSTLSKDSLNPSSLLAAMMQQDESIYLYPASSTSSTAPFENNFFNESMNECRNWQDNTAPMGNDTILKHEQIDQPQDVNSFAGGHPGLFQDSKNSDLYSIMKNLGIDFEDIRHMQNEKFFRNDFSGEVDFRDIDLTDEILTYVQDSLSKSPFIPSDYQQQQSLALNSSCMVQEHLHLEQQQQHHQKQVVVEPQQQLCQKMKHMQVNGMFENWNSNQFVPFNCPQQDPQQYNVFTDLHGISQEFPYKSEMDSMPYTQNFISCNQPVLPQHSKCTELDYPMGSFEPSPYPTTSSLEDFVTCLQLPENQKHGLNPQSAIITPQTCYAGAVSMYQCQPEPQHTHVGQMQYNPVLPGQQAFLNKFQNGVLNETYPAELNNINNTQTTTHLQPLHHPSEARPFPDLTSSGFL
As to the kind of experiment: Downregulation of AhR expression in human MCF7 cells at 3 uM after 6 hrs by Western blot method relative to lamin B. Particulars: mcf7, 6 h. Summed up:
as §1

For data set [6], the target named is T2, Androgen receptor (Homo sapiens). As to the kind of experiment: Downregulation of androgen receptor expression in human MCF7 cells at 10 uM after 6 hrs in presence of proteasome inhibitor MG132 by Western blot method relative to lamin B. The method in brief: as §1
The target of data set [7] is T3, Aryl hydrocarbon receptor. Put plainly: Downregulation of AhR expression in human MCF7 cells at 1 uM after 6 hrs in presence of proteasome inhibitor MG132 by Western blot method relative to lamin B. As to conditions: mcf7, 6 h. The method in brief: as §1

As to `CCCCCCCCCCNCCOc1ccc(C(CCC)(CCC)c2ccc(O)c(C)c2)cc1C`, the Activity result in data set [1] is “Dose-dependent effect”; in data set [2], 57%; in data set [3], 32 to 44%; in data set [4], 98%; in data set [5], 80%; in data set [6], 77%. Moreover, in data set [7], the Activity is recorded as 105%.

For the origin of these results see ChEMBL document CHEMBL4138058, “Design and synthesis of novel selective estrogen receptor degradation inducers based on the diphenylheptane skeleton” (Medchemcomm, 2017).
